Assay results from paper PMC6858491 (ACS chemical biology, 2019).

Test system: Jurkat cells
Assay: Apoptotic protection assay
Type: cell-based
Conditions: 20 µM inhibitor for 3 h before 10 ng/mL MegaFasL, CellTiter-Glo
How it was run: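 Jurkat A3 cells were grown near confluence (10% FBS, pen/strep/glutamine, 37 °C, 5% CO2), resuspended in fresh medium, and plated at 10,000 cells/well. They were then given test compound (20 µM, or a concentration series with 30 min pretreatment) or DMSO vehicle, for set times before or after 10 ng/mL MegaFasL. Viability was read by CellTiter-Glo 3 h after induction.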

## Z-D^ME^MVD^M-FMK [0^M]
  protection from extrinsic apoptosis (cellular viability): able to preserve cellular viability
